Publication PMC6218153 (Journal of Alzheimer's Disease Reports, 2018)
Marks after values point to notes of the source that are not given here. Where no end group is shown, it is not given here.

Assay: PK study in plasma and CSF after single IV, SC or IN dose
Format: in vivo, rat
In short: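 Cannulated rats (jugular vein, intracisternal; n = 6/route) received a single dose in PBS: IV or SC ~11 mg/kg over 1 min, or IN ~5.5 mg/kg, 10 μL per nostril at 6-min intervals over 18 min. K2EDTA plasma was taken pre-dose to 165 min and CSF pre-dose to 150/180 min. LC/MS/MS (ESI+, 1007.55 > 876.35) with noncompartmental PK; CL = Dose/AUC. CSF ratio = dose-normalised CSF AUC relative to IV.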

DEEEDEEL [P8, DEEEDEEL]
P8 concentration in plasma (IN 5.5 mg/kg single dose, 5 min, Rat 1): 137 ng/mL | P8 concentration in plasma (IN 5.5 mg/kg single dose, 5 min, Rat 2): 262 ng/mL | P8 concentration in plasma (IN 5.5 mg/kg single dose, 5 min, Rat 3): 191 ng/mL | P8 concentration in CSF (IN 5.5 mg/kg single dose, 10 min, Rat 2): 3.09 ng/mL | P8 concentration in CSF (IN 5.5 mg/kg single dose, 10 min, Rat 3): 32.8 ng/mL | P8 concentration in plasma (IN 5.5 mg/kg single dose, 15 min, Rat 1): 102 ng/mL | P8 concentration in plasma (IN 5.5 mg/kg single dose, 15 min, Rat 2): 234 ng/mL | P8 concentration in plasma (IN 5.5 mg/kg single dose, 15 min, Rat 3): 150 ng/mL | P8 concentration in plasma (IN 5.5 mg/kg single dose, 25 min, Rat 1): 60.8 ng/mL | P8 concentration in plasma (IN 5.5 mg/kg single dose, 25 min, Rat 2): 123^b ng/mL | P8 concentration in plasma (IN 5.5 mg/kg single dose, 25 min, Rat 3): 90.6 ng/mL | P8 concentration in CSF (IN 5.5 mg/kg single dose, 30 min, Rat 2): 1.03 ng/mL | P8 concentration in CSF (IN 5.5 mg/kg single dose, 30 min, Rat 3): 1.95 ng/mL | P8 concentration in plasma (IN 5.5 mg/kg single dose, 35 min, Rat 1): 53.7 ng/mL | P8 concentration in plasma (IN 5.5 mg/kg single dose, 35 min, Rat 2): 85.9 ng/mL | P8 concentration in plasma (IN 5.5 mg/kg single dose, 35 min, Rat 3): 66.0 ng/mL | P8 concentration in plasma (IN 5.5 mg/kg single dose, 50 min, Rat 1): 66.1 ng/mL | P8 concentration in plasma (IN 5.5 mg/kg single dose, 50 min, Rat 2): 67.7 ng/mL | P8 concentration in plasma (IN 5.5 mg/kg single dose, 50 min, Rat 3): 45.1 ng/mL | P8 concentration in CSF (IN 5.5 mg/kg single dose, 60 min, Rat 1): 1.18 ng/mL | P8 concentration in CSF (IN 5.5 mg/kg single dose, 60 min, Rat 2): 0.632 ng/mL | P8 concentration in CSF (IN 5.5 mg/kg single dose, 60 min, Rat 3): 1.28 ng/mL | P8 concentration in plasma (IN 5.5 mg/kg single dose, 70 min, Rat 1): 37.6 ng/mL | P8 concentration in plasma (IN 5.5 mg/kg single dose, 70 min, Rat 2): 55.3 ng/mL | P8 concentration in plasma (IN 5.5 mg/kg single dose, 70 min, Rat 3): 32.1 ng/mL | P8 concentration in plasma (IN 5.5 mg/kg single dose, 90 min, Rat 1): 32.2 ng/mL | P8 concentration in plasma (IN 5.5 mg/kg single dose, 90 min, Rat 2): 42.8 ng/mL | P8 concentration in plasma (IN 5.5 mg/kg single dose, 90 min, Rat 3): 20.7 ng/mL | P8 concentration in CSF (IN 5.5 mg/kg single dose, 100 min, Rat 1): 0.537 ng/mL | P8 concentration in CSF (IN 5.5 mg/kg single dose, 100 min, Rat 2): 2.39 ng/mL | P8 concentration in CSF (IN 5.5 mg/kg single dose, 100 min, Rat 3): 0.532 ng/mL | P8 concentration in plasma (IN 5.5 mg/kg single dose, 110 min, Rat 1): 26.0 ng/mL | P8 concentration in plasma (IN 5.5 mg/kg single dose, 110 min, Rat 2): 27.0 ng/mL | P8 concentration in plasma (IN 5.5 mg/kg single dose, 110 min, Rat 3): 13.9 ng/mL | P8 concentration in plasma (IN 5.5 mg/kg single dose, 130 min, Rat 1): 33.2 ng/mL | P8 concentration in plasma (IN 5.5 mg/kg single dose, 130 min, Rat 2): 15.0 ng/mL | P8 concentration in plasma (IN 5.5 mg/kg single dose, 130 min, Rat 3): 14.3 ng/mL | P8 concentration in CSF (IN 5.5 mg/kg single dose, 150 min, Rat 1): 0.581 ng/mL | P8 concentration in CSF (IN 5.5 mg/kg single dose, 150 min, Rat 3): 1.16 ng/mL | P8 concentration in plasma (IN 5.5 mg/kg single dose, 165 min, Rat 1): 32.7 ng/mL | P8 concentration in plasma (IN 5.5 mg/kg single dose, 165 min, Rat 2): 14.9 ng/mL | P8 concentration in plasma (IN 5.5 mg/kg single dose, 165 min, Rat 3): 17.1 ng/mL | P8 concentration in plasma (IV 11.0 mg/kg single dose, 5 min, Rat 1): 102,000 ng/mL | P8 concentration in plasma (IV 11.0 mg/kg single dose, 5 min, Rat 2): 45,300 ng/mL | P8 concentration in plasma (IV 11.0 mg/kg single dose, 5 min, Rat 3): 43,600 ng/mL | P8 concentration in CSF (IV 11.0 mg/kg single dose, 10 min, Rat 2): 50.1^c ng/mL | P8 concentration in CSF (IV 11.0 mg/kg single dose, 10 min, Rat 3): 85.7^c ng/mL | P8 concentration in plasma (IV 11.0 mg/kg single dose, 15 min, Rat 2): 12,600 ng/mL | P8 concentration in plasma (IV 11.0 mg/kg single dose, 15 min, Rat 3): 8,460 ng/mL | P8 concentration in plasma (IV 11.0 mg/kg single dose, 25 min, Rat 1): 4,250 ng/mL | P8 concentration in plasma (IV 11.0 mg/kg single dose, 25 min, Rat 2): 5,650 ng/mL | P8 concentration in plasma (IV 11.0 mg/kg single dose, 25 min, Rat 3): 3,230 ng/mL | P8 concentration in CSF (IV 11.0 mg/kg single dose, 30 min, Rat 1): 42.5 ng/mL | P8 concentration in CSF (IV 11.0 mg/kg single dose, 30 min, Rat 2): 48.2^c ng/mL | P8 concentration in CSF (IV 11.0 mg/kg single dose, 30 min, Rat 3): 39.3 ng/mL | P8 concentration in plasma (IV 11.0 mg/kg single dose, 35 min, Rat 1): 2,160 ng/mL | P8 concentration in plasma (IV 11.0 mg/kg single dose, 35 min, Rat 2): 2,710 ng/mL | P8 concentration in plasma (IV 11.0 mg/kg single dose, 35 min, Rat 3): 1,770 ng/mL | P8 concentration in plasma (IV 11.0 mg/kg single dose, 50 min, Rat 1): 878 ng/mL | P8 concentration in plasma (IV 11.0 mg/kg single dose, 50 min, Rat 2): 1,190 ng/mL | P8 concentration in plasma (IV 11.0 mg/kg single dose, 50 min, Rat 3): 713 ng/mL | P8 concentration in CSF (IV 11.0 mg/kg single dose, 60 min, Rat 1): 22.8 ng/mL | P8 concentration in CSF (IV 11.0 mg/kg single dose, 60 min, Rat 2): 17.8 ng/mL | P8 concentration in CSF (IV 11.0 mg/kg single dose, 60 min, Rat 3): 16.9 ng/mL | P8 concentration in plasma (IV 11.0 mg/kg single dose, 70 min, Rat 1): 392 ng/mL | P8 concentration in plasma (IV 11.0 mg/kg single dose, 70 min, Rat 2): 313 ng/mL | P8 concentration in plasma (IV 11.0 mg/kg single dose, 70 min, Rat 3): 199 ng/mL | P8 concentration in CSF (IV 11.0 mg/kg single dose, 100 min, Rat 1): 10.7 ng/mL | P8 concentration in CSF (IV 11.0 mg/kg single dose, 100 min, Rat 2): 8.69 ng/mL | P8 concentration in CSF (IV 11.0 mg/kg single dose, 100 min, Rat 3): 4.08 ng/mL | P8 concentration in plasma (IV 11.0 mg/kg single dose, 110 min, Rat 1): 93.1 ng/mL | P8 concentration in plasma (IV 11.0 mg/kg single dose, 110 min, Rat 2): 36.4 ng/mL | P8 concentration in plasma (IV 11.0 mg/kg single dose, 110 min, Rat 3): 39.8 ng/mL
